These results are taken from ChEMBL document CHEMBL1154832, “Synthesis and antitumor activity of new dihydropyridine thioglycosides and their corresponding dehydrogenated forms” (Eur J Med Chem, 2010).

In one series the test system is HeLa. In words: Antitumor activity against human HeLa cells xenografted in Swiss albino mouse assessed as increase in life span at 10 ug/kg, ip for 10 consecutive days relative to control. The class given is functional.
Settings: not given
In outline: (§1)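 Male Swiss albino mice (20 ± 2 g), acclimatised one week at 25–27 °C, 12 h light/dark. Ascites tumour established by i.p. inoculation of 1 × 10⁶ viable cells. Dosing began 24 h after inoculation, i.p. daily for 10 consecutive days. DMSO vehicle control group; cisplatine 2 mg/kg i.p. for 10 days as reference. Survival time recorded and % increase in life span derived; mean ± SE, n = 10 mice.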
Turning to `COc1ccc(C2C(C#N)=C(N)NC(S[C@@H]3O[C@H](OC(C)=O)[C@H](OC(=O)O)[C@H](OC(C)=O)[C@H]3OC(C)=O)=C2C#N)cc1` (stereo not given in full), the Activity stood at 30%.
On the same count and under the same terms, the value for `N#CC1=C(N)NC(S[C@@H]2O[C@H](O)[C@H](O)[C@H](O)[C@H]2O)=C(C#N)C1c1ccc2ccccc2c1` (stereo not given in full) was 45%; that for `CC(=O)O[C@H]1O[C@@H](SC2=C(C#N)C(c3ccccc3)C(C#N)=C(N)N2)[C@H](OC(C)=O)[C@@H](OC(C)=O)[C@H]1OC(=O)O` (stereo not given in full) was 30%; that for `COc1ccc(-c2c(C#N)c(N)nc(S[C@@H]3O[C@H](OC(C)=O)[C@H](OC(C)=O)[C@H](OC(C)=O)[C@H]3OC(C)=O)c2C#N)cc1` was 47%.
On the same count and under the same terms, as for `COc1ccc(C2C(C#N)=C(N)NC(S[C@@H]3O[C@H](O)[C@@H](O)[C@H](O)[C@H]3O)=C2C#N)cc1` (stereo not given in full), the figure is 55%; as for `COc1ccc(C2C(C#N)=C(N)NC(S[C@@H]3O[C@H](O)[C@H](O)[C@H](O)[C@H]3O)=C2C#N)cc1` (stereo not given in full), 44%; as for `CC(=O)O[C@H]1O[C@@H](Sc2nc(N)c(C#N)c(-c3ccc4ccccc4c3)c2C#N)[C@H](OC(C)=O)[C@@H](OC(C)=O)[C@@H]1OC(C)=O`, 40%.
On the same count and under the same terms, the value for `CC(=O)O[C@H]1O[C@@H](Sc2nc(N)c(C#N)c(-c3ccc4ccccc4c3)c2C#N)[C@H](OC(C)=O)[C@@H](OC(C)=O)[C@H]1OC(C)=O` was 39%.
With `N#Cc1c(N)nc(S[C@@H]2O[C@H](O)[C@@H](O)[C@H](O)[C@H]2O)c(C#N)c1-c1ccc(Br)cc1`, the Activity is 50%.
The same measure, in the same setting: as for `N#CC1=C(N)NC(S[C@@H]2O[C@H](O)[C@@H](O)[C@H](O)[C@H]2O)=C(C#N)C1c1ccc2ccccc2c1` (stereo not given in full), the figure is 39%.

The subject of another series is HepG2. The series is described as follows: Antitumor activity against human HepG2 cells xenografted in Swiss albino mouse assessed as increase in life span at 10 ug/kg, ip for 10 consecutive days relative to control. The series is classed as functional.
Settings: not given
In outline: as §1
`COc1ccc(C2C(C#N)=C(N)NC(S[C@@H]3O[C@H](OC(C)=O)[C@H](OC(=O)O)[C@H](OC(C)=O)[C@H]3OC(C)=O)=C2C#N)cc1` (stereo not given in full): the Activity came to 30%.
`N#CC1=C(N)NC(S[C@@H]2O[C@H](O)[C@H](O)[C@H](O)[C@H]2O)=C(C#N)C1c1ccc2ccccc2c1` (stereo not given in full): the Activity turned out to be 60%.
On the same count and under the same terms, as for `CC(=O)O[C@H]1O[C@@H](SC2=C(C#N)C(c3ccccc3)C(C#N)=C(N)N2)[C@H](OC(C)=O)[C@@H](OC(C)=O)[C@H]1OC(=O)O` (stereo not given in full), the figure is 34%.
On to `COc1ccc(-c2c(C#N)c(N)nc(S[C@@H]3O[C@H](OC(C)=O)[C@H](OC(C)=O)[C@H](OC(C)=O)[C@H]3OC(C)=O)c2C#N)cc1`, for which the Activity is listed as 48%.
For `COc1ccc(C2C(C#N)=C(N)NC(S[C@@H]3O[C@H](O)[C@@H](O)[C@H](O)[C@H]3O)=C2C#N)cc1` (stereo not given in full), the Activity worked out at 69%.
The same measure, in the same setting: the value for `COc1ccc(C2C(C#N)=C(N)NC(S[C@@H]3O[C@H](O)[C@H](O)[C@H](O)[C@H]3O)=C2C#N)cc1` (stereo not given in full) was 63%.
As for `CC(=O)O[C@H]1O[C@@H](Sc2nc(N)c(C#N)c(-c3ccc4ccccc4c3)c2C#N)[C@H](OC(C)=O)[C@@H](OC(C)=O)[C@@H]1OC(C)=O`, the Activity worked out at 49%.
On to `CC(=O)O[C@H]1O[C@@H](Sc2nc(N)c(C#N)c(-c3ccc4ccccc4c3)c2C#N)[C@H](OC(C)=O)[C@@H](OC(C)=O)[C@H]1OC(C)=O`, for which the Activity was determined as 50%.
As to `N#Cc1c(N)nc(S[C@@H]2O[C@H](O)[C@@H](O)[C@H](O)[C@H]2O)c(C#N)c1-c1ccc(Br)cc1`, the Activity came out at 60%.
For the compound `N#CC1=C(N)NC(S[C@@H]2O[C@H](O)[C@@H](O)[C@H](O)[C@H]2O)=C(C#N)C1c1ccc2ccccc2c1` (stereo not given in full), the Activity was found to be 50%.

A further series concerns Mus musculus. The series is described as follows: Acute toxicity in ip dosed Swiss albino mouse xenografted with human HepG2 cells assessed as mortality measured up to two weeks. The class given is organism-based. As to conditions: in vivo. In outline: (§2)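 Adult Swiss albino mice fasted 12 h, randomised into groups of 10. Single i.p. administration at graded doses, 1 ml/kg body weight; controls received vehicle alone. Food and water given immediately after dosing. Mortality followed for up to two weeks. LD50 taken as the dose giving 50% mortality.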
As to `COc1ccc(C2C(C#N)=C(N)NC(S[C@@H]3O[C@H](OC(C)=O)[C@H](OC(=O)O)[C@H](OC(C)=O)[C@H]3OC(C)=O)=C2C#N)cc1` (stereo not given in full), the LD50 is 0.06 mg/kg.
The same measure, in the same setting: as for `N#CC1=C(N)NC(S[C@@H]2O[C@H](O)[C@H](O)[C@H](O)[C@H]2O)=C(C#N)C1c1ccc2ccccc2c1` (stereo not given in full), the figure is 0.13 mg/kg.
As to `CC(=O)O[C@H]1O[C@@H](SC2=C(C#N)C(c3ccccc3)C(C#N)=C(N)N2)[C@H](OC(C)=O)[C@@H](OC(C)=O)[C@H]1OC(=O)O` (stereo not given in full), the LD50 was 0.07 mg/kg.
Take `COc1ccc(-c2c(C#N)c(N)nc(S[C@@H]3O[C@H](OC(C)=O)[C@H](OC(C)=O)[C@H](OC(C)=O)[C@H]3OC(C)=O)c2C#N)cc1`: the LD50 worked out at 0.065 mg/kg.
With `COc1ccc(C2C(C#N)=C(N)NC(S[C@@H]3O[C@H](O)[C@@H](O)[C@H](O)[C@H]3O)=C2C#N)cc1` (stereo not given in full), the LD50 is 0.11 mg/kg.
The same measure, in the same setting: the value for `COc1ccc(C2C(C#N)=C(N)NC(S[C@@H]3O[C@H](O)[C@H](O)[C@H](O)[C@H]3O)=C2C#N)cc1` (stereo not given in full) was 0.06 mg/kg; that for `CC(=O)O[C@H]1O[C@@H](Sc2nc(N)c(C#N)c(-c3ccc4ccccc4c3)c2C#N)[C@H](OC(C)=O)[C@@H](OC(C)=O)[C@@H]1OC(C)=O` was 0.06 mg/kg; that for `CC(=O)O[C@H]1O[C@@H](Sc2nc(N)c(C#N)c(-c3ccc4ccccc4c3)c2C#N)[C@H](OC(C)=O)[C@@H](OC(C)=O)[C@H]1OC(C)=O` was 0.125 mg/kg.
Same read-out and setting: the value for `N#Cc1c(N)nc(S[C@@H]2O[C@H](O)[C@@H](O)[C@H](O)[C@H]2O)c(C#N)c1-c1ccc(Br)cc1` was 0.105 mg/kg; that for `N#CC1=C(N)NC(S[C@@H]2O[C@H](O)[C@@H](O)[C@H](O)[C@H]2O)=C(C#N)C1c1ccc2ccccc2c1` (stereo not given in full) was 0.11 mg/kg.

The next series has as its system Mus musculus. In words: Acute toxicity in ip dosed Swiss albino mouse inoculated with human HeLa cells assessed as mortality measured up to two weeks. The series is classed as organism-based. The conditions noted are these: in vivo. The essentials:
as §2
With `COc1ccc(C2C(C#N)=C(N)NC(S[C@@H]3O[C@H](OC(C)=O)[C@H](OC(=O)O)[C@H](OC(C)=O)[C@H]3OC(C)=O)=C2C#N)cc1` (stereo not given in full), the LD50 was 0.065 mg/kg.
Turning to `N#CC1=C(N)NC(S[C@@H]2O[C@H](O)[C@H](O)[C@H](O)[C@H]2O)=C(C#N)C1c1ccc2ccccc2c1` (stereo not given in full), the LD50 amounted to 0.12 mg/kg.
In the case of `CC(=O)O[C@H]1O[C@@H](SC2=C(C#N)C(c3ccccc3)C(C#N)=C(N)N2)[C@H](OC(C)=O)[C@@H](OC(C)=O)[C@H]1OC(=O)O` (stereo not given in full), the LD50 stood at 0.06 mg/kg.
Still for that read-out and setting: as for `COc1ccc(-c2c(C#N)c(N)nc(S[C@@H]3O[C@H](OC(C)=O)[C@H](OC(C)=O)[C@H](OC(C)=O)[C@H]3OC(C)=O)c2C#N)cc1`, the figure is 0.07 mg/kg.
On to `COc1ccc(C2C(C#N)=C(N)NC(S[C@@H]3O[C@H](O)[C@@H](O)[C@H](O)[C@H]3O)=C2C#N)cc1` (stereo not given in full), for which the LD50 is 0.095 mg/kg.
The same measure, in the same setting: the value for `COc1ccc(C2C(C#N)=C(N)NC(S[C@@H]3O[C@H](O)[C@H](O)[C@H](O)[C@H]3O)=C2C#N)cc1` (stereo not given in full) was 0.08 mg/kg.
Turning to `CC(=O)O[C@H]1O[C@@H](Sc2nc(N)c(C#N)c(-c3ccc4ccccc4c3)c2C#N)[C@H](OC(C)=O)[C@@H](OC(C)=O)[C@@H]1OC(C)=O`, the LD50 was found to be 0.06 mg/kg.
Take `CC(=O)O[C@H]1O[C@@H](Sc2nc(N)c(C#N)c(-c3ccc4ccccc4c3)c2C#N)[C@H](OC(C)=O)[C@@H](OC(C)=O)[C@H]1OC(C)=O`: the LD50 came out at 0.135 mg/kg.
Same read-out and setting: the value for `N#Cc1c(N)nc(S[C@@H]2O[C@H](O)[C@@H](O)[C@H](O)[C@H]2O)c(C#N)c1-c1ccc(Br)cc1` was 0.12 mg/kg; that for `N#CC1=C(N)NC(S[C@@H]2O[C@H](O)[C@@H](O)[C@H](O)[C@H]2O)=C(C#N)C1c1ccc2ccccc2c1` (stereo not given in full) was 0.115 mg/kg.
